# Screens deposited in PubChem BioAssay by several laboratories.
# Compounds with a hit are over-represented: about 3.8% of the library has one in this group of screens.
# MrgX1 PAM: allosterically activates human MrgX1 receptor signaling | B-score at 10 µM | AID 588675 | MrgX1-HEK293, Fluo-4 calcium flux, FDSS; hits give high values | 310,000 compounds, 0.63% hits | Q96LB2;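 active means plate-corrected calcium response at least 3 library SD above typical, normal starting fluorescence, not activating the receptor alone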;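 further: compound read alongside a low EC10 to EC30 dose of BAM8-22 agonist; peak minus trough fluorescence over baseline measured at the second addition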
# Target sequence (Q96LB2 whole entry, looked up): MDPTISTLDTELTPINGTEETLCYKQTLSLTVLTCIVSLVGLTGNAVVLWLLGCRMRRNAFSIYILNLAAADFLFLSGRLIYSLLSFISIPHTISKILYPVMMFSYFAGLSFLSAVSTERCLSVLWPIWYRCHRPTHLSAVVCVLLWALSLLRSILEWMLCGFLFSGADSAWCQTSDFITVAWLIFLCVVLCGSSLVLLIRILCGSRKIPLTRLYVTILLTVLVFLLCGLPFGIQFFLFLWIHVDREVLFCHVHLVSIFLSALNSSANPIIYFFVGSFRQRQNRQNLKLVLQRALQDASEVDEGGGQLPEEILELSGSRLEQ
# RGS4 pot: RGS4 potentiation or activation; AID 463111; HEK293 M3R/inducible RGS4, carbachol calcium flux Fluo4; hits give low values; B-score at 10 µM; 310,000 compounds, 0.92% hits;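 active means B-score of the integrated calcium signal more than 4 SD below the library mean, with starting fluorescence not abnormally high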;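 further: negative B-score means reduced calcium response which marks RGS4 activation or potentiation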
#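 test system = HEK293 cells with stable M3R and inducible RGS4 | schedule = recording 10 s baseline at 1 Hz, 100 s post-agonist | technique = Fluo4-AM (2 µM) calcium-flux fluorescence, kinetic read | measure = Agonist-evoked peak-minus-minimum fluorescence over baseline, integrated ratio, B score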
# MrgX1 antagonist: human MrgX1 receptor antagonism, primary screen | Q96LB2 | MRGX1-HEK293 calcium flux, Fluo-4, BAM8-22 antagonism; hits give low values | B-score at 10 µM | 310,000 compounds, 1.3% hits | AID 588676;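 active means calcium-response B-score plate-corrected more than 3 library SD below zero, starting fluorescence within 5 deviations, no agonist response on first addition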;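 further: peak minus trough fluorescence over baseline after final BAM8-22 challenge near maximal dose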
# RGS4 block: inhibitors of human RGS4 | HEK293 M3R/RGS4 inducible, Fluo-4 calcium flux; hits give high values; triggered by carbachol at its EC20 | B-score at 10 µM | 310,000 compounds, 0.45% hits | AID 463165;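 active means B-score, a plate-corrected calcium signal, over three deviations above library mean, with baseline fluorescence within five deviations of library mean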;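 further: RGS4 expression induced by doxycycline in cells with stable M3 receptor; B-score is computed from the integrated fluorescence ratio over baseline after carbachol; higher B-score means a larger calcium signal and so more RGS4 inhibition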
# Target sequence (P49798 whole entry, looked up): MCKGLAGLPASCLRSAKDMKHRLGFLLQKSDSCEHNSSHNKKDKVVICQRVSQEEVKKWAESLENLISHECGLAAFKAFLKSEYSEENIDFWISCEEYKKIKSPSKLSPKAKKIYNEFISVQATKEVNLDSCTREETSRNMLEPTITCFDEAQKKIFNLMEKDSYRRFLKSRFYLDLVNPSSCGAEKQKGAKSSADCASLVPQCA
# MrgX1 agonist: activates human MrgX1 receptor signaling; MrgX1-HEK293 cells, Fluo-4 calcium fluorescence, agonist mode; hits give high values; B-score at 10 µM; 310,000 compounds, 0.44% hits; AID 588627;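 active means calcium response B-score plate-corrected fluorescence ratio at least 3 library SD, with starting fluorescence B-score inside 5 SD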
#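 System – MrgX1-expressing HEK293 cells · Incubation – cells plated overnight, dye loaded 0.5 h 37 °C, 0.5 h room temperature · Technique – kinetic Fluo-4 NW fluorescence of intracellular calcium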
# Hep lipid drop: hepatic lipid droplet formation modulation; AML12 mouse hepatocytes, oleate lipid droplets, BODIPY imaging; inhibition, % at 6.5 µM; 240,000 compounds, 0.4% hits; AID 1656;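 active means lipid droplet intensity inhibited by at least 50%, with more than 500 cells counted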
#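 Test system: AML12 mouse liver cells; schedule: overnight exposure; technique: high-content imaging of BODIPY-stained droplets and DAPI nuclei; read-out: % inhibition of corrected integrated BODIPY droplet signal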
# RGS4 inh valid: RGS4 inhibitor validation; shares compounds with RGS4 block; HEK293 M3R/RGS4, carbachol calcium Fluo-4 fluorescence; carbachol added at its EC20; 0 = buffer wells, 100 = carbachol control; calcium response, % at 10 µM; 1,700 compounds, 65% hits; AID 492999;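 active means duplicate-averaged calcium response above the buffer-only control mean plus 5 SD of those controls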;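 further: integrated fluorescence ratio F max minus min over baseline F0; higher response in RGS4-induced cells means RGS4 inhibition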
# RGS4 uninduced: non-induced cell nonspecific activity of RGS4 inhibitors. 1,900 compounds, 20% hits. HEK293 M3R non-induced, carbachol calcium Fluo-4; submaximal (EC20) carbachol stimulus; buffer wells 0%, carbachol control wells 100%. activity (percent), % at 10 µM. AID 493000. shares compounds with RGS4 block; call rule not given here;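 further: RGS4 induction absent so cells express M3R without RGS4; higher means more calcium signal and flags a non-specific hit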
# RGS4 inh ctr2: signal in non-induced cells without carbachol, RGS4 inhibitor counter-screen | shares compounds with RGS4 block | HEK293 M3R/RGS4 non-induced, Fluo-4 calcium, no carbachol; normalised: buffer wells 0%, carbachol wells 100% | calcium response (agonist-mode artifact), % at 10 µM | 1,900 compounds, 22% hits;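 active means duplicate-averaged calcium rise in uninduced cells above buffer wells' mean plus 5 SD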
# The depositor's hits bear a star; i = inactive; / = not tested or not shown.
SMILES,MrgX1 PAM,RGS4 pot,MrgX1 antagonist,RGS4 block,MrgX1 agonist,Hep lipid drop,RGS4 inh valid,RGS4 uninduced,RGS4 inh ctr2
CCOC(=O)Nc1ccc2c(COC(=O)c3ccccc3O)cc(=O)oc2c1,i,i,i,i,i,5.8,/,/,/
COc1ccc(CCNC(=O)c2csc3c2CCCC3)cc1,i,i,i,i,i,2.3,/,/,/
CSC1=NSC2=NC(=O)/C(=C\c3coc4ccccc4c3=O)C(=N)N12,i,/,i,/,i,-5.3,/,/,/
CCn1c(=O)c2c(n3c(=S)[nH]nc13)-c1ccccc1CC21CCCCC1,i,i,i,8.34*,i,23.3,45.5%*,57.0%*,i
COCCNC(=S)NN=C1CCCCCC1,/,i,/,i,/,-1.0,/,/,/
CCn1c(C(=O)OC)cc2c1ccn2-c1ccc(F)cc1,i,i,i,i,i,2.9,/,i,i
Cc1ccc(C(=O)CC(SCC(=O)O)c2ccc([N+](=O)[O-])cc2)cc1 (stereo not drawn),i,i,i,6.29*,i,-14.2,11.0%*,36.0%*,i
O=C(CCl)c1ccc2c(c1)CCN2C(=O)C1CCCCC1,i,i,i,i,i,5.1,i,i,13.5%*
Nc1nc(Cl)cc(N2CCC(c3cc(-c4ccc(Cl)cc4Cl)n[nH]3)CC2)n1,i,i,i,7.27*,i,/,16.5%*,i,i
COc1ccc(C2=NN(CN3C(=O)C(=O)c4ccccc43)C(c3ccc(C)cc3)C2)cc1 (stereo not drawn),i,i,i,6.74*,i,-9.9,18.5%*,i,i
CCOc1ccc(S(=O)(=O)N2CCCCC2)cc1NC(=O)CN1C(=O)NC(C)(c2ccc(C)cc2)C1=O (stereo not drawn),i,i,i,i,i,/,/,/,/
OC(c1cc(C(F)(F)F)nc2c(Cl)cc(Cl)cc12)C1CCCCN1 (stereo not drawn),i,i,i,13.3*,i,2.6,24.5%*,i,13.5%*
COc1cc(/C=C/c2[nH]c(=O)[nH]c(=O)c2[N+](=O)[O-])ccc1OCCC(C)C,i,i,i,i,i,5.8,/,/,/
CCCCC1=CC2=C(c3ccco3)C(=O)C(C)(OC(=O)c3ccc(OC)cc3)C(=O)C2=CN1c1ccc(OC)cc1 (stereo not drawn),i,i,i,5.33*,i,-3.0,7.0%*,i,i
CC[n+]1c(/C=C/Nc2ccccc2)sc2ccccc21,i,i,i,i,i,/,/,/,/
Cc1cccn2c(=O)c(C=NCCO)c(Nc3ccc(Cl)cc3)nc12,i,i,i,7.53*,i,-3.4,11.5%*,i,i
O=C(C1=C(O)/C(=C/c2ccc(O)cc2)CCC1)C(F)(F)F,i,i,i,5.22*,i,-8.5,i,i,i
CCOC(=O)c1sc(NC(=O)CSc2n[nH]c(-c3ccccc3)n2)c(C#N)c1C,i,i,i,i,i,4.2,/,/,/
Cc1ccc2c(C)c(C(=O)N3CCCC(C(N)=O)C3)oc2c1C (stereo not drawn),/,i,/,i,/,-0.9,/,/,/
O=C(OCc1ccc([N+](=O)[O-])cc1)c1ccc2ccccc2n1,i,i,i,i,i,12.0,/,/,/
COc1ccc(N2C(=O)NC(NC(=O)c3ccncc3)(C(F)(F)F)C2=O)cc1 (stereo not drawn),i,i,i,i,i,/,/,/,/
CN(c1ccccc1)c1ccc(/C=C/[N+](=O)[O-])cc1,i,i,i,6.08*,i,-4.2,32.5%*,i,108.0%*
N#C/C(=C/c1cccc(O)c1)C(=O)NCc1ccc(Cl)cc1,i,i,i,5.93*,i,-4.2,80.0%*,73.0%*,i
CCN1CCCC1CNCc1cccc(OC)c1OCc1ccccc1 (stereo not drawn),i,i,i,i,i,3.5,/,/,/
CCn1c2ccccc2c2cc(NC(=O)CSc3nnc(-c4cccc(OC)c4)n3N)ccc21,i,i,i,i,i,-28.9,/,i,i
SMILES,MrgX1 PAM,RGS4 pot,MrgX1 antagonist,RGS4 block,MrgX1 agonist,Hep lipid drop,RGS4 inh valid,RGS4 uninduced,RGS4 inh ctr2
CC(=O)N1N=C(c2cccc(NS(=O)(=O)c3ccc(C)cc3)c2)CC1c1ccco1 (stereo not drawn),i,i,i,i,i,-2.5,/,/,/
CN1CCN(c2nc3c(c(=O)[nH]c(=O)n3C)n2Cc2ccccc2)CC1,i,i,i,i,i,8.6,/,/,/
COc1ccc(S(=O)(=O)N2CCCC2CNC(=O)C(=O)NC2CCCCCC2)cc1 (stereo not drawn),i,i,i,i,i,/,/,/,/
Cc1cccc(N2C(=O)C(Oc3ccc(Cl)cc3Cl)C2C=O)c1C (stereo not drawn),i,/,i,/,i,14.4,/,/,/
O=C(Cc1cccs1)Nc1nnc(SCC(=O)N2CCCCC2)s1,i,i,i,i,i,5.9,/,/,/
Cc1nnc(NS(=O)(=O)c2ccc(Br)cc2)s1,i,i,i,i,i,10.6,/,/,/
CCOc1ccc(NC(=O)CN(C)C(=O)c2cc(C)on2)cc1OCC,i,i,i,i,i,/,/,/,/
O=C1/C(=C/c2cccnc2)Sc2ccccc21,i,i,i,7.92*,46.8*,/,42.0%*,46.5%*,32.5%*
COc1ccc2c(c1)CCCN2S(=O)(=O)c1ccc(Cl)cc1,i,i,i,i,i,-21.8,/,/,/
CC(=O)N1N=C(c2c(-c3ccccc3)c3cc(Br)ccc3[nH]c2=O)CC1c1ccco1 (stereo not drawn),i,i,i,7.49*,i,-13.6,20.5%*,i,i
